Experiments:
[1] = molecular target: Protease (Human immunodeficiency virus 1) (UniProt Q9YQ12); assay: Inhibition of purified HIV-1 protease using [Arg-Glu(EDANS)-Ser-Gin-Asn-Tyr-Ile-Val-Gin-Lys(dabcyl)-Arg) as fluorogenic substrate at 10 nM by fluorescence assay
Protease [2] = molecular target: T1, Protease (Human immunodeficiency virus 1, UniProt Q9YQ12); assay: Inhibition of purified HIV-1 protease using [Arg-Glu(EDANS)-Ser-Gin-Asn-Tyr-Ile-Val-Gin-Lys(dabcyl)-Arg) as fluorogenic substrate at 10 ng/ml by fluorescence assay
Protease [3] = molecular target: T1, Protease; assay: Inhibition of purified HIV-1 protease using [Arg-Glu(EDANS)-Ser-Gin-Asn-Tyr-Ile-Val-Gin-Lys(dabcyl)-Arg) as fluorogenic substrate at 0.4 ng/ml by fluorescence assay
Protease [4] = molecular target: T1, Protease; assay: Inhibition of purified HIV-1 protease using [Arg-Glu(EDANS)-Ser-Gin-Asn-Tyr-Ile-Val-Gin-Lys(dabcyl)-Arg) as fluorogenic substrate at 50 ng/ml by fluorescence assay
Protease [5] = molecular target: T1, Protease; assay: Inhibition of purified HIV-1 protease using [Arg-Glu(EDANS)-Ser-Gin-Asn-Tyr-Ile-Val-Gin-Lys(dabcyl)-Arg) as fluorogenic substrate at 2 ng/ml by fluorescence assay
Protease [6] = molecular target: T1, Protease; assay: Inhibition of purified HIV-1 protease using [Arg-Glu(EDANS)-Ser-Gin-Asn-Tyr-Ile-Val-Gin-Lys(dabcyl)-Arg) as fluorogenic substrate by fluorescence assay
Outline: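 Wild-type HIV-1 protease, cloned, expressed in Escherichia coli and purified. Inhibitors dissolved in DMSO and diluted. Incubation at 30 °C in 0.1 M sodium acetate, 1 M NaCl, 1 mM DTT, 1 mM EDTA, 3% DMSO, pH 5.0, with the EDANS/dabcyl fluorogenic peptide substrate. Cleavage read by fluorescence in a microplate reader.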

Protease [7] = molecular target: T1, Protease; assay: Inhibition of purified HIV-1 protease using [Arg-Glu(EDANS)-Ser-Gin-Asn-Tyr-Ile-Val-Gin-Lys(dabcyl)-Arg) as fluorogenic substrate at 0.08 ng/ml by fluorescence assay

T1 sequence (Q9YQ12 whole entry): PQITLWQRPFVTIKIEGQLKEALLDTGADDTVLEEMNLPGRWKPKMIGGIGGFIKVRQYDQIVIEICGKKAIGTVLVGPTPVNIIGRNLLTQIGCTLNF
Sequence of Protease (Human immunodeficiency virus 1) (Q9YQ12 as listed by the source): as the sequence (Q9YQ12 whole entry) above

SMILES | inhibition [1] [%] | Inhibition (Protease [2]) [%] | Inhibition (Protease [3]) [%] | Inhibition (Protease [4]) [%] | Inhibition (Protease [5]) [%] | IC50 (Protease [6]) [nM] | Inhibition (Protease [7]) [%]
CC(C)(C)NC(=O)[C@@H]1CN(Cc2cccnc2)CCN1C[C@@H](O)C[C@@H](Cc1ccccc1)C(=O)N[C@H]1c2ccccc2C[C@H]1O | 96.9 |  |  |  |  |  | 
COc1ccc(S(=O)(=O)N(CC(C)C)C[C@@H](O)[C@H](Cc2ccccc2)NC(=O)O[C@H]2CO[C@H]3[C@@H]2OC[C@H]3O[N+](=O)[O-])cc1 |  | 100 | 62.6 | 93.1 | 93.1 | 0.11 | 53.7
CC(C)CN(C[C@@H](O)[C@H](Cc1ccccc1)NC(=O)O[C@H]1CO[C@H]2[C@@H]1OC[C@H]2O[N+](=O)[O-])S(=O)(=O)c1ccc(N)cc1 |  | 98.6 | 75.7 | 94.7 | 94.2 | 0.12 | 47.2
CC(C)CN(C[C@@H](O)[C@H](Cc1ccccc1)NC(=O)O[C@H]1CO[C@H]2[C@@H]1OC[C@H]2O)S(=O)(=O)c1ccc(N)cc1 |  | 95.4 | 57.7 | 98.3 | 80.7 | 0.43 | 33.7
COc1ccc(S(=O)(=O)N(CC(C)C)C[C@@H](O)[C@H](Cc2ccccc2)NC(=O)O[C@H]2CO[C@H]3[C@@H]2OC[C@H]3OC)cc1 |  | 102 | 83.2 | 96.2 | 93.5 | 0.05 | 53.7
CO[C@@H]1CO[C@H]2[C@@H]1OC[C@@H]2OC(=O)N[C@@H](Cc1ccccc1)[C@H](O)CN(CC(C)C)S(=O)(=O)c1ccc(N)cc1 |  | 100 | 59.6 | 97 | 103 | 0.36 | 40.6
COc1ccc(S(=O)(=O)N(CC(C)C)C[C@@H](O)[C@H](Cc2ccccc2)NC(=O)O[C@H]2CO[C@H]3[C@@H]2OC[C@H]3O)cc1 |  | 98 | 74.2 | 97.2 | 99.5 | 0.1 | 51.4
